Here are results for 20 compounds from PubChem BioAssay.

Molecules are shown by their SMILES. Active and inactive are the calls of the source.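 Rule for the calls, unless noted: active = viability at or under a set limit in both replicates, limit being median viability minus 3 SD (cut at about 48% in these data, passing the limit was not always enough); inconclusive = at or under the limit in just one replicate; inactive = at or above the limit in both replicates.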

Test [1] in a line: HUVEC growth inhibition – cell-based, human, primary screen (AID 575;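 active = viability at or below 30% in both replicate assays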;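 note: 100% = median of untreated cell wells with 0.1% DMSO on each plate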). The conditions noted are these: HUVEC proliferation, CellTiter-Glo luminescence, 72 h; at 10 µM; stronger effect = lower value. In short, it runs like this:
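Assay system: primary human umbilical vein endothelial cells / Buffer or medium: endothelial basal medium with 2% FBS plus growth supplements / Compound dosing: one dose, 10 µM final, 0.1% DMSO / Timing: 72 h treatment at 37 °C / Signal: CTG luminescence / Benchmarks: 32 DMSO-only cell-control wells (high), 32 MePR drug-control wells (low) per plate / Plate: collagen-coated 384-well format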
Background: Cellular ATP, detected with luciferase, serves as a proxy for viable cell number.

Test [2] is described as follows: H69AR cell proliferation blockers – human, duplicate replicates, primary screen (AID 580).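 Note: 100% = mean luminescence of untreated wells and 0% = no signal.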 The conditions noted are these: H69AR lung tumor cells viability, ATP luminescence, 72 h; at 10 µM; stronger effect = lower value.
Test [3] is described as follows: MRP1 drug-resistance reversers in H69AR cells – cell-based, doxorubicin co-treatment, pilot screen (AID 601;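 active = viability loss from added drug above about 55%, and viability with drug at most 40%, in both replicates, limit read from the data, passing the limit was not always enough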). The conditions noted are these: CellTiter-Glo, 72 h, at 10 µM; for differential viability (reversal): stronger effect = higher value.
A short description of test [4]: yeast transport mutant growth inhibition pilot in 384-well plates, post-Golgi transport modulator project (AID 636; in the data active = inhibition above about 31%). The conditions noted are these: absorbance 615 nm, about 18 h, stronger effect = higher value.
Test [5] in a line: growth suppression of yeast trafficking mutant, preliminary HTS, modulators of trafficking downstream of Golgi apparatus project, 1536-format plate, OD 615 nm (AID 637; in the data active = inhibition above about 30%). The conditions noted are these: yeast transport mutant growth, absorbance 615 nm, 18 h; stronger effect = higher value.
[6] abbreviates: H69AR cells + 2 uM doxorubicin, measured here: viability with 2 uM doxorubicin, stronger effect = lower value.
[7] abbreviates: H69AR cells, compound alone cytotoxicity.

By viability is commonly meant a read-out of living cells in per cent, often relative to untreated cells. Usually inhibition stands for the change of the read-out against control, counted positive when it falls. As for `N#Cc1nc(COc2ccccc2)oc1NCCN1CCOCC1`, the viability was 108% (inactive) in test [1], 107% (inactive) in test [2], 95% in test [3] (setting [6]) and 107% in test [3] (setting [7]). In addition, the differential viability (reversal) in test [3] (H69AR cells + 2 uM doxorubicin) is 11.7% (inactive). Also, the inhibition was -4.68% (inactive) in test [4] and 10.5% (inactive) in test [5].
For `O=C(CN1C(=O)CCS(=O)(=O)c2ccccc21)NCc1ccc(F)cc1`, the viability in test [1] was 85% (inactive); in test [2], 98.4% (inactive); in test [3] (setting [6]) it was 95.3%; in test [3] (setting [7]), 98.4%. Moreover, in test [3] (H69AR cells + 2 uM doxorubicin), the differential viability (reversal) was 3.11% (inactive). Besides, the inhibition in test [4] was -5.2% (inactive); in test [5], -3.81% (inactive).
Regarding `CCOC(=O)CSc1nnc(-c2ccc(Cl)cc2Cl)o1`, the viability in test [1] is 105% (inactive); in test [2] it was 101% (inactive); in test [3] (setting [6]) it was 97.4%; in test [3] (setting [7]), 101%. The differential viability (reversal) in test [3] (H69AR cells + 2 uM doxorubicin) is 3.39% (inactive). The inhibition in test [4] is -5.07% (inactive); in test [5], -0.16% (inactive).
Turning to `COc1ccccc1Cn1c(-c2ccco2)nc2nc3ccccc3nc21`, the viability in test [1] is 52.5% (inactive); in test [2], 59.9% (inactive); in test [3] (setting [6]) it was 52.6%; in test [3] (setting [7]), 59.9%. Also, in test [3] (H69AR cells + 2 uM doxorubicin), the differential viability (reversal) was 7.3% (inactive). In addition, the inhibition is -6.93% (inactive) in test [4] and 8.41% (inactive) in test [5].
`O=C(CCCNS(=O)(=O)c1ccccc1)NCc1ccco1`: the viability is 94.5% (inactive) in test [1], 99.3% (inactive) in test [2], 92.7% in test [3] (setting [6]) and 99.3% in test [3] (setting [7]). Further, the differential viability (reversal) in test [3] (H69AR cells + 2 uM doxorubicin) is 6.58% (inactive). The inhibition in test [4] is -4.67% (inactive); in test [5] it was 1.9% (inactive).
Regarding `Cc1ccc2nsnc2c1S(=O)(=O)N1CCN(Cc2ccc3c(c2)OCO3)CC1`, the viability in test [1] was 91% (inactive); in test [2], 91% (inactive); in test [3] (setting [6]), 89.3%; in test [3] (setting [7]), 91%. For the same compound, the differential viability (reversal) in test [3] (H69AR cells + 2 uM doxorubicin) was 1.65% (inactive). The results for the inhibition in test [4] and in test [5] were -3.03% (inactive) and 2.86% (inactive), respectively.
Regarding `Nc1nc(SCc2ccc(Cl)cc2Cl)n[nH]1`, the viability in test [1] is 85.8% (inactive); in test [2], 92.5% (inactive); in test [3] (setting [6]), 88.3%; in test [3] (setting [7]), 92.5%. Further, the differential viability (reversal) in test [3] (H69AR cells + 2 uM doxorubicin) was 4.17% (inactive). Further, the inhibition is -7.47% (inactive) in test [4] and 0.79% (inactive) in test [5].
For the compound `CCOC(=O)CC(=O)c1cc(OC)c(OC)c(OC)c1`, the viability in test [1] was 97.1% (inactive); in test [2] it was 107% (inactive); in test [3] (setting [6]) it was 95.6%; in test [3] (setting [7]), 107%. Besides, in test [3] (H69AR cells + 2 uM doxorubicin), the differential viability (reversal) was 11.3% (inactive). The results for the inhibition in test [4] and in test [5] were -0.53% (inactive) and -3.49% (inactive), respectively.
In the case of `CN(C)CCNC(=O)c1ccc(COCC(F)(F)F)cc1`, the viability in test [1] was 104% (inactive); in test [2] it was 84.6% (inactive); in test [3] (setting [6]) it was 83.5%; in test [3] (setting [7]), 84.6%. Also, the differential viability (reversal) in test [3] (H69AR cells + 2 uM doxorubicin) was 1.1% (inactive). Further, the inhibition in test [4] is -7.07% (inactive); in test [5], -3.65% (inactive).
Take `N=c1sc2ccccc2n1-c1ccccc1`: the viability was 102% (inactive) in test [1], 89% (inactive) in test [2], 82.4% in test [3] (setting [6]) and 89% in test [3] (setting [7]). Also, in test [3] (H69AR cells + 2 uM doxorubicin), the differential viability (reversal) was 6.59% (inactive). Also, the results for the inhibition in test [4] and in test [5] were -3.12% (inactive) and 3.33% (inactive), respectively.
Turning to `CNCCC(Oc1ccc(C(F)(F)F)cc1)c1ccccc1` (stereo not given), the viability was 54.1% (inactive) in test [1], 58.5% (inactive) in test [2], 65.2% in test [3] (setting [6]) and 58.5% in test [3] (setting [7]). Besides, the differential viability (reversal) in test [3] (H69AR cells + 2 uM doxorubicin) was -6.63% (inactive). In addition, the inhibition was 2.47% (inactive) in test [4] and -3% (inactive) in test [5].
As to `O=C(CCN1CCOCC1)Nc1ccc2c(c1)CCC2`, the viability is 79.7% (inactive) in test [1], 93.7% (inactive) in test [2], 86.8% in test [3] (setting [6]) and 93.7% in test [3] (setting [7]). For the same compound, the differential viability (reversal) in test [3] (H69AR cells + 2 uM doxorubicin) was 6.83% (inactive). In addition, the inhibition in test [4] is -5.26% (inactive); in test [5], -4.13% (inactive).
Take `O=C(CCn1c(=O)c2sccc2n(CC(=O)NCc2ccco2)c1=O)NCc1ccccc1`: the viability is 93.6% (inactive) in test [1], 96.9% (inactive) in test [2], 92.5% in test [3] (setting [6]) and 96.9% in test [3] (setting [7]). Further, the differential viability (reversal) in test [3] (H69AR cells + 2 uM doxorubicin) was 4.46% (inactive). The inhibition in test [4] was -0.65% (inactive); in test [5], -1.59% (inactive).
Consider `Cc1cc(NC(=O)c2ccc3nc(-c4ccccc4)c(-c4ccccc4)nc3c2)no1`, for which the viability in test [1] was 23.6% (active); in test [2], 13.4% (active); in test [3] (setting [6]), 14.8%; in test [3] (setting [7]), 13.4%. In addition, in test [3] (H69AR cells + 2 uM doxorubicin), the differential viability (reversal) was -1.37% (inactive). The inhibition in test [4] is -1.05% (inactive); in test [5], 0.79% (inactive).
In the case of `COc1ccccc1C(=O)Nc1c2c(nn1-c1cccc(C)c1C)CS(=O)(=O)C2`, the viability in test [1] is 49.2% (inactive); in test [2], 95.2% (inactive); in test [3] (setting [6]), 72.3%; in test [3] (setting [7]), 95.2%. In test [3] (H69AR cells + 2 uM doxorubicin), the differential viability (reversal) was 22.9% (inactive). Further, the inhibition was -4.13% (inactive) in test [4] and 1.94% (inactive) in test [5].
Consider `Nc1cc(C(=O)O)ccc1Nc1ccccc1`, for which the viability is 86.8% (inactive) in test [1], 111% (inactive) in test [2], 99.8% in test [3] (setting [6]) and 111% in test [3] (setting [7]). Besides, in test [3] (H69AR cells + 2 uM doxorubicin), the differential viability (reversal) is 11.5% (inactive). The inhibition is -5.06% (inactive) in test [4] and 2.38% (inactive) in test [5].
`CC(=O)NCC(=O)OC(C)C(=O)Nc1ccc(C(C)=O)cc1` (stereo not given): the viability in test [1] is 97.1% (inactive); in test [2], 95.2% (inactive); in test [3] (setting [6]) it was 97.3%; in test [3] (setting [7]) it was 95.2%. Also, the differential viability (reversal) in test [3] (H69AR cells + 2 uM doxorubicin) was -2.15% (inactive). Also, the results for the inhibition in test [4] and in test [5] were -6.75% (inactive) and -5.4% (inactive), respectively.
Regarding `CCOC(=O)c1c(NC(=O)c2ccoc2C)sc2c1CCC2`, the viability was 93.3% (inactive) in test [1], 78.9% (inactive) in test [2], 88.6% in test [3] (setting [6]) and 78.9% in test [3] (setting [7]). In addition, the differential viability (reversal) in test [3] (H69AR cells + 2 uM doxorubicin) was -9.7% (inactive). The inhibition in test [4] was -3.82% (inactive); in test [5], 0.95% (inactive).
For the compound `O=C(NCc1ccco1)c1noc2c1CCCCC2`, the viability was 96.4% (inactive) in test [1], 78.4% (inactive) in test [2], 72.6% in test [3] (setting [6]) and 78.4% in test [3] (setting [7]). Besides, in test [3] (H69AR cells + 2 uM doxorubicin), the differential viability (reversal) was 5.79% (inactive). The inhibition in test [4] is -3.64% (inactive); in test [5], -0.95% (inactive).
For `Cc1nc(NCc2ccccn2)c2ccccc2n1`, the viability was 71% (inactive) in test [1], 104% (inactive) in test [2], 87.9% in test [3] (setting [6]) and 104% in test [3] (setting [7]). Moreover, the differential viability (reversal) in test [3] (H69AR cells + 2 uM doxorubicin) is 16.4% (inactive). The inhibition in test [4] is 2.08% (inactive); in test [5], 2.7% (inactive).
